Measurements taken from PubChem BioAssay AID704 (The Scripps Research Institute Molecular Screening Center, 2007).
The whole screen tested about 97,000 compounds, of which about 770 (0.79%) were called active. The full list was thinned out, with actives kept by preference. Unmarked numbers belong to inactive results.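 Rule for the calls: active = inhibition above the screen-wide mean plus 3 SD (cut at about 35% in these data); inactive = the rest.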

The molecules below were run against Protein Rev (Human immunodeficiency virus type 1 group M subtype B (isolate WMJ22)) (UniProt P05866) (assay: HIV-1 Rev-RRE binding inhibitors, primary screen, biochemical, FRET, protein-RNA interaction (AID 704)). Conditions: Rev peptide-RRE RNA binding, at 8 µM, stronger effect = higher value.
Chain of Protein Rev (Human immunodeficiency virus type 1 group M subtype B (isolate WMJ22)) (P05866 whole entry, looked up): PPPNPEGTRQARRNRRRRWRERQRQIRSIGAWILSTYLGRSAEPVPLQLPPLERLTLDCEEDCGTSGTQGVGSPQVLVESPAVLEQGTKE
Outline: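 Assay system: Labelled RRE RNA duplex and labelled Rev peptide | Times: 5 min preincubation and 15 min binding, 25 °C | Detection: FRET, ex 480 nm, em 540 and 671 nm | Evaluation: % inhibition of FRET ratio versus controls | Benchmarks: DMSO wells as 0% and neomycin B wells as 100% inhibition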
With `Cc1ccc(-n2nc3cc(C)c(NC(=O)c4cccnc4)cc3n2)cc1` the inhibition was 6.32%. For `Cc1ccc(-c2nnc(-n3nnc4ccccc43)c3ccccc23)cc1`, the inhibition was -4.36%. For `COc1ccccc1C(c1nnnn1C(C)(C)C)N1CCN(Cc2ccccc2)CC1` (stereo unspecified), the inhibition was 5.48%. `CC(=O)Oc1ccc(NC(=O)CCC2CCCCC2)c(C(=O)O)c1` was tested, and the inhibition was -1.47%. `Cc1cccc(NC(=O)CSc2nc3c(c(=O)[nH]2)CCCC3)c1C` gave an inhibition of 5.45%. `CCOC(=O)c1sc(NC(=O)c2ccncc2)nc1C` gave an inhibition of 4.33%. Work on `O=C(CN1C(=O)NC2(CCCC2)C1=O)Nc1ccc(F)c(F)c1F` yielded an inhibition of 6.86%. Molecule `Cn1c(SCC(=O)N2CCCc3ccccc32)nc2ccccc2c1=O` has an inhibition of 3.69%. `Cc1cc2c(c(=O)n1Cc1ccco1)C(c1ccccc1)C(C#N)=C(N)O2` (stereo unspecified) showed an inhibition of 7.8%. With `COc1ccc(-n2nnnc2SCc2nc(N)nc(N3CCOCC3)n2)cc1` the inhibition was 8.05%. Work on `CCOCC(=O)Nc1sc2c(c1C(=O)OCC)CCCC2` yielded an inhibition of 10.1%. For `CCN(CC)c1ccc2oc(=O)c(C)nc2c1`, the inhibition was 121% [fluorescence artefact?] (active). For `CCCCCCc1cc2cc(-c3nnc(-c4cccc(OC)c4)o3)c(=O)oc2cc1O`, the inhibition was 126% [fluorescence artefact?] (active). Work on `CCCCOC(=O)Cn1c(=O)n(CC(=O)OCCCC)c2cc(C)ccc21` yielded an inhibition of 3.29%. Molecule `CCCCCCCCOC1OC(CO)C(O)C(O)C1NC(C)=O` (stereo unspecified) has an inhibition of -1.01%. In the case of `CC(=O)Nc1ccc(S(=O)(=O)N2CCN(C(=O)c3ccccc3F)CC2)cc1`, the inhibition is reported as 4.25%. With `Cc1ccc(-c2nnc(C)c(N3CC(C)OC(C)C3)n2)cc1` (stereo unspecified) the inhibition was 5.11%. With `CCOC(=O)c1cc(C#N)c(N2CCCCC2)nc1-c1ccccc1` the inhibition was 14.6%. For `CCOc1ccc(C(CCc2ccccc2)NC(=O)c2ccc(OC)c(OC)c2)cc1OCC` (stereo unspecified), the inhibition was -1.68%. Work on `COc1ccc(C(=O)N2CC3(C)CC2CC(C)(C)C3)cc1OC` (stereo unspecified) yielded an inhibition of 1.95%. `O=C1c2ccccc2C(=O)c2c1cccc2N1CCN(Cc2ccccc2)CC1` gave an inhibition of 10.8%. `CSc1nc(N(C)NC(=O)c2cccc(C)c2)c2ccccc2n1` showed an inhibition of 3.84%. With `Cc1ccc(S(=O)(=O)C(C#N)c2nc3ccccc3nc2N2CCCC2)cc1C` (stereo unspecified) the inhibition was 80% [fluorescence artefact?] (active). In the case of `CCCCSc1[nH]c(=O)c(C(=O)OCC)cc1C#N`, the inhibition is reported as 0.71%. For `Clc1ccc(-c2cc(COc3ccccc3)no2)cc1Cl`, the inhibition was 17.6%. Work on `Cc1cccc(C)c1N1CCN(S(=O)(=O)N2CCOCC2)CC1` yielded an inhibition of 8.84%.
